Results taken from ChEMBL document CHEMBL1781939, “Triterpene and sterol derivatives from the roots of Breynia fruticosa” (J Nat Prod, 2011).

Key:
Assay type in all cases: functional, cell-based
[1] = test system: HL-60; experiment: Cytotoxicity against human HL60 cells after 48 hrs by MTT assay; details: HL-60, 48 h
Procedure, shortened: (§1)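 Cells grown in DMEM with 10% FBS, 5% CO2, 37 °C. Adherent lines plated and left to attach 12 h before dosing; suspension HL-60 plated immediately before dosing; starting density 1 × 10^5 cells/mL. Treated with 0.064, 0.32, 1.6, 8 and 40 μM in triplicate for 48 h; cisplatin as positive control. Viability by MTT; IC50 by Reed–Muench method.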

[2] = test system: SMMC-7721; experiment: Cytotoxicity against human SMMC7721 cells after 48 hrs by MTT assay; details: SMMC-7721, 48 h; procedure, shortened: as §1
[3] = test system: A549; experiment: Cytotoxicity against human A549 cells after 48 hrs by MTT assay; details: A549, 48 h; procedure, shortened: as §1
[4] = test system: MCF7; experiment: Cytotoxicity against human MCF7 cells after 48 hrs by MTT assay; details: MCF7, 48 h; procedure, shortened: as §1
[5] = test system: SW480; experiment: Cytotoxicity against human SW480 cells after 48 hrs by MTT assay; details: SW480, 48 h; procedure, shortened: as §1

SMILES	IC50 [1] [µM]	IC50 [2] [µM]	IC50 [3] [µM]	IC50 [4] [µM]	IC50 [5] [µM]
C=C(C)[C@@H]1CC[C@]2(C(=O)O)CC[C@]3(C)[C@H](CC[C@@H]4[C@@]5(C)[C@H](C(=O)O)[C@H](O)C(C)(C)[C@@H]5CC[C@]43C)[C@@H]12 [EPICEANOTHIC ACID]	> 40	> 40	> 40	> 40	> 40
C=C(C)[C@@H]1CC[C@]2(C(=O)O)CC[C@]34C(=O)O[C@]5(CC[C@@H]3[C@@H]12)[C@@]4(C)CC[C@]12O[C@]51[C@@H](C)CC2(C)C [BREYNCEANOTHANOLIC ACID]	10.2	14.3	14.5	12.7	20
C=C(CC[C@@H](C(=O)O)[C@H]1CC[C@H]2C3=CC[C@H]4[C@H](C)[C@@H](O[C@@H]5O[C@@H](C)[C@H](O)[C@@H](O)[C@@H]5O)[C@H](O)C[C@]4(C)[C@H]3CC[C@]12C)C(C)C [FRUTICOSIDE C]	> 40	> 40	> 40	> 40	> 40
C=C(CC[C@@H](C(=O)O)[C@H]1CC[C@H]2C3=CC[C@H]4[C@H](C)[C@@H](O[C@@H]5O[C@@H](C)[C@H](O)[C@@H](O)[C@@H]5O)[C@H](OC(C)=O)C[C@]4(C)[C@H]3CC[C@]12C)C(C)C [FRUTICOSIDE D]	> 40	> 40	> 40	> 40	> 40
C/C=C(/CC[C@@H](C(=O)S)[C@H]1CC[C@H]2C3=CC[C@H]4[C@H](C)[C@@H](O[C@@H]5O[C@@H](C)[C@H](O)[C@@H](O)[C@@H]5O)CC[C@]4(C)[C@H]3CC[C@]12C)C(C)C [FRUTICOSIDE G]	> 40	> 40	> 40	> 40	> 40
C=C(CC[C@@H](C(=O)O)[C@H]1CC[C@H]2C3=CC[C@H]4[C@H](C)[C@@H](O)[C@H](O)C[C@]4(C)[C@H]3CC[C@]12C)C(C)C [FRUTICOSIDE B]	> 40	> 40	> 40	> 40	> 40
C=C(C)[C@@H]1CC[C@]2(C(=O)O)CC[C@]3(C)[C@H](CC[C@@H]4[C@@]5(C)[C@H](C=O)[C@H](O)C(C)(C)[C@@H]5CC[C@]43C)[C@@H]12 [ZIZYBERANALIC ACID]	> 40	> 40	> 40	> 40	> 40
C=C(CC[C@@H](C(=O)O)[C@H]1CC[C@H]2C3=CC[C@H]4[C@H](C)[C@@H](O[C@@H]5O[C@@H](C)[C@H](O)[C@@H](O)[C@H]5O)[C@H](OC(C)=O)C[C@]4(C)[C@H]3CC[C@]12C)C(C)C [FRUTICOSIDE E]	> 40	> 40	> 40	> 40	> 40
C=C(CC[C@@H](CO)[C@H]1CC[C@H]2C3=CC[C@H]4[C@H](C)[C@@H](O)[C@H](O)C[C@]4(C)[C@H]3CC[C@]12C)C(C)C [FRUTICOSIDE A]	3	18.5	15.7	15.4	18.4
C=C(CC[C@@H](C(=O)S)[C@H]1CC[C@H]2C3=CC[C@H]4[C@H](C)[C@@H](O[C@@H]5O[C@@H](C)[C@H](O)[C@@H](O)[C@@H]5O)[C@H](OC(C)=O)C[C@]4(C)[C@H]3CC[C@]12C)C(C)C [FRUTICOSIDE F]	> 40	> 40	> 40	> 40	> 40
